The source of these data is ChEMBL document CHEMBL1144841, “Discovery of a novel indole series of EP1 receptor antagonists by scaffold hopping” (Bioorg Med Chem Lett, 2008).

Data set [1] addresses T1, Prostaglandin E2 receptor EP1 subtype (Homo sapiens, UniProt P34995).
T1 sequence (P34995 whole entry): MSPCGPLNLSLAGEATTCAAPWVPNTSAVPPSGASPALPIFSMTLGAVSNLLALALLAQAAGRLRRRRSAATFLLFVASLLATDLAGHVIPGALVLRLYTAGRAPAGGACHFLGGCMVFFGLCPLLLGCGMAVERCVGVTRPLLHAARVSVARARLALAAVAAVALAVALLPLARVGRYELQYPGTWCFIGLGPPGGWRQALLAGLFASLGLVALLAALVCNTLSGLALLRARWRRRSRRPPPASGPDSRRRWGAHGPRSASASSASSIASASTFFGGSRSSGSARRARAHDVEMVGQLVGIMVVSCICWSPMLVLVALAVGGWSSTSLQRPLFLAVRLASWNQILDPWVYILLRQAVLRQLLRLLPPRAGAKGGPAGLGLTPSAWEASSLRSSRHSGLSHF
In words: Displacement of [3H]PGE2 from human EP1 receptor expressed in CHOK1 cells. The class given is cell-based, CHO-K1. Put shortly: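 Membranes from CHO-K1 cells stably transfected with human EP1 cDNA were incubated with competing compound and [3H]-PGE2 (3 nM final) for 30 min at 30 °C. Bound radioactivity was counted by liquid scintillation. Values are means of at least three experiments.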
In general terms: Displacement assays read how much labelled ligand stays bound in the presence of the test substance.

For data set [2], the target named is T2, Prostaglandin E2 receptor EP3 subtype (Homo sapiens, UniProt P43115).
T2 sequence (P43115 whole entry): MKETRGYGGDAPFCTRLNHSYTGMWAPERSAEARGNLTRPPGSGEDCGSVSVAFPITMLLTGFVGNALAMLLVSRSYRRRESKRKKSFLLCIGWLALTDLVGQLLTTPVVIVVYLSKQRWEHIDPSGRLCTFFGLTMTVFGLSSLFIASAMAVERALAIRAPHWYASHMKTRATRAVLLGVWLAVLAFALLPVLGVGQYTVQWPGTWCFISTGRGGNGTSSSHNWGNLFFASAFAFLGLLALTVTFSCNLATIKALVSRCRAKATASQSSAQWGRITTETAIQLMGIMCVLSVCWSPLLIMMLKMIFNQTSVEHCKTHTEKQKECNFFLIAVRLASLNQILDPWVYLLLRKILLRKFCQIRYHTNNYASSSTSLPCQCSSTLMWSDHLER
Put plainly: Antagonist activity against EP3 receptor by FLIPR assay. The class given is functional.

Data set [3] has as its target T1, Prostaglandin E2 receptor EP1 subtype. In words: Antagonist activity against human EP1 receptor expressed in CHOK1 cells assessed as inhibition of PGE2-induced intracellular calcium mobilization by FLIPR assay. The class given is functional, cell-based, CHO-K1. In general terms: Calcium assays in cells follow changes in intracellular calcium, usually with a dye or a luminescent sensor.

A further data set deals with T3, Thromboxane A2 receptor (Homo sapiens, UniProt P21731).
T3 sequence (P21731 whole entry): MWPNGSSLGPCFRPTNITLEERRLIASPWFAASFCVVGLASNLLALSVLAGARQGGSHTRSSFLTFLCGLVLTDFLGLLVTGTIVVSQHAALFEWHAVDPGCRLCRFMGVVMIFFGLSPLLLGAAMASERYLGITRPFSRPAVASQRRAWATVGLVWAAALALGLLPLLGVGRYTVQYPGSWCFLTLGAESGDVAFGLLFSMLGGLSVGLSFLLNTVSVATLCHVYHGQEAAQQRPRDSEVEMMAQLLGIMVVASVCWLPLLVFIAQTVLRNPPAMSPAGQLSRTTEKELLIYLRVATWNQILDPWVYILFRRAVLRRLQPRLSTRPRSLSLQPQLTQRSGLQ
Put plainly: Antagonist activity against TP receptor by FLIPR assay. The class given is functional.

The test system of data set [4] is Liver. In words: Metabolic stability assessed as intrinsic clearance in human liver microsome. The class given is ADME. The settings on record: microsomes. Put shortly: (§1)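 Intrinsic clearance was measured in liver microsomes and expressed as mL/min/g liver. Values come from a single experiment.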
Background: Liver microsomes are a subcellular fraction often used to study metabolism.

For data set [5], the system named is Liver. Put plainly: Metabolic stability assessed as intrinsic clearance in rat liver microsome. The note with it: microsomes. The class given is ADME. Summed up:
as §1

Data set [6] has as its system Rattus norvegicus. Put plainly: Drug level in complete Freund's adjuvant-induced hypersensitivity rat blood at 3 mg/kg, po. The class given is ADME, organism-based. Further details: dose 3 mg/kg, route oral. The note with it: in vivo, read-out: Drug uptake. Put shortly:
(§2)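 Blood was sampled from the rats in the CFA hypersensitivity efficacy study, seven per dose group, and analysed by bioanalysis. Rats were dosed orally at 1, 3 and 10 mg/kg.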

Data set [7] in a line: Ratio of drug level in brain to blood in complete Freund's adjuvant-induced hypersensitivity rat. The format is ADME, tissue-based.
Data set [8] relates to Rattus norvegicus. Put plainly: Drug level in complete Freund's adjuvant-induced hypersensitivity rat blood at 10 mg/kg, po. Also on record: dose 10 mg/kg, route oral. The note with it: in vivo, read-out: Drug uptake. The format is ADME, organism-based. Summed up: as §2
Data set [9] relates to Rattus norvegicus. Put plainly: Drug level in complete Freund's adjuvant-induced hypersensitivity rat blood at 1 mg/kg, po. The settings on record: in vivo, read-out: Drug uptake. The format is ADME, organism-based. Also on record: dose 1 mg/kg, route oral. Summed up:
as §2

The test system of data set [10] is Rattus norvegicus. In words: Inhibition of complete Freund's adjuvant-induced hypersensitivity in orally dosed rat. The format is functional. The settings on record: po. Put shortly:
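Rats with CFA-induced inflammatory hypersensitivity were dosed orally, seven per dose group, with celecoxib 10 mg/kg po as comparator. Readout was taken 1 h after dosing. ED50 was calculated from the dose-response, and significance was reported at p < 0.05, 0.01 and 0.001.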

Broadly, the IC50 is the concentration that inhibits the measured activity by half. As a reminder, the Ki is the equilibrium dissociation constant of an inhibitor or competing ligand from its target. What is called Kp is tissue or fluid exposure divided by exposure in the circulation. By ED50 is commonly meant the dose at which the effect has come halfway, by size or by number of responders.

Take `O=C(O)c1csc(-n2ccc3ccc(Cl)cc32)n1`: the IC50 in data set [1] (read-out: Log IC50 (converted)) was greater than 1000 nM.

On to `CC(C)Cc1cn(-c2nc(C(=O)O)cs2)c2cc(C(F)(F)F)ccc12`, for which the results for the Ki in [2] and in data set [3] (read-out: Log Ki (converted)) were 501 nM and 0.0631 nM, respectively. Further, the IC50 in [1] (read-out: Log IC50 (converted)) was 12.6 nM.

In the case of `CC(C)Cc1cn(Cc2nc(C(=O)O)cs2)c2cc(Cl)ccc12`, in data set [1] (read-out: Log IC50 (converted)), the IC50 was 6.31 nM.

In the case of `CCc1cn(-c2nc(C(=O)O)cs2)c2cc(Cl)ccc12`, in [1] (read-out: Log IC50 (converted)), the IC50 is 126 nM.

Regarding `CN(C)CCc1cn(-c2nc(C(=O)O)cs2)c2cc(Cl)ccc12`, in [1] (read-out: Log IC50 (converted)), the IC50 was greater than 1000 nM.

With `Cc1c(CC(C)C)c2ccc(Cl)cc2n1-c1nc(C(=O)O)cs1`, in data set [1] (read-out: Log IC50 (converted)), the IC50 was 39.8 nM.

As for `CC(C)Cc1cn(-c2nc(C(=O)O)cs2)c2cc(F)ccc12`, in data set [1] (read-out: Log IC50 (converted)), the IC50 was 39.8 nM.

With `Cc1ccc2c(CC(C)C)cn(-c3nc(C(=O)O)cs3)c2c1`, the IC50 in [1] (read-out: Log IC50 (converted)) was 10 nM.

Consider `CC(C)Cc1cn(-c2nc(C(=O)O)cs2)c2cc(Br)ccc12`, for which the Ki on Thromboxane A2 receptor was 50.1 nM; in [2], 398 nM; in data set [3] (read-out: Log Ki (converted)), 0.2 nM. The IC50 in [1] (read-out: Log IC50 (converted)) was 3.98 nM.

For the compound `CCCc1cn(-c2nc(C(=O)[O-])cs2)c2cc(Cl)ccc12.[Na+]`, in data set [1] (read-out: Log IC50 (converted)), the IC50 is 31.6 nM. Moreover, the CL in the data set on Liver [4] was 1.3 mL/min/g; with Liver [5] it was 11 mL/min/g.

In the case of `CC(C)Cc1cn(-c2nc(C(=O)O)cs2)c2ccccc12`, the IC50 in data set [1] (read-out: Log IC50 (converted)) is 158 nM. In data set [3] (read-out: Log Ki (converted)), the Ki is 12.6 nM.

Take `CC(C)Cc1cn(-c2cccc(C(=O)O)c2)c2cc(Cl)ccc12`: the IC50 in [1] (read-out: Log IC50 (converted)) was 631 nM.

Take `CN(C)Cc1cn(-c2nc(C(=O)O)cs2)c2cc(Cl)ccc12`: in data set [1] (read-out: Log IC50 (converted)), the IC50 was greater than 1000 nM.

Consider `CC(C)Cc1cn(-c2nc(C(=O)[O-])cs2)c2cc(Cl)ccc12.[Na+]`, for which the Ki on Thromboxane A2 receptor was 31.6 nM; in data set [2], 316 nM; in data set [3] (read-out: Ki), 0.5 nM. For the same compound, in [1] (read-out: IC50), the IC50 came to 6.3 nM. The CL in the data set with Liver [4] is 2.2 mL/min/g; in the data set with Liver [5], 12 mL/min/g.

As for `CC(C)Cc1cn(-c2ccccc2C(=O)O)c2cc(Cl)ccc12`, the IC50 in data set [1] (read-out: Log IC50 (converted)) was greater than 1000 nM.

For the compound `O=C(O)c1csc(-n2cc(Cc3ccccc3)c3ccc(Cl)cc32)n1`, in data set [1] (read-out: Log IC50 (converted)), the half-inhibitory concentration (IC50) was 158 nM. Also, the Ki in data set [3] (read-out: Log Ki (converted)) was 63.1 nM.

For the compound `CC(C)Cc1cn(CC(=O)O)c2cc(Cl)ccc12`, the IC50 in data set [1] (read-out: Log IC50 (converted)) is greater than 1000 nM.

`CC(C)Cc1cn(-c2nc(C(=O)O)co2)c2cc(Cl)ccc12`: the IC50 in [1] (read-out: Log IC50 (converted)) was 7.94 nM. Besides, in data set [3] (read-out: Log Ki (converted)), the Ki was 1 nM.

Take `CC(C)Cc1cn(-c2ccc(C(=O)O)s2)c2cc(Cl)ccc12`: the IC50 in data set [1] (read-out: Log IC50 (converted)) was 50.1 nM.

As for `CC(C)Cc1cn(-c2cccc(C(=O)[O-])n2)c2cc(Cl)ccc12.[Na+]`, the concentration is 1230 nM in the data set with Rattus norvegicus [6], 6040 nM in the data set with Rattus norvegicus [8] and 440 nM in the data set on Rattus norvegicus [9]. Besides, the inhibition constant (Ki) in data set [2] was 794 nM; in data set [3] (read-out: Log Ki (converted)), 20 nM. In addition, in [1] (read-out: Log IC50 (converted)), the IC50 is 63.1 nM. Moreover, the Kp in data set [7] amounted to 0.05. The CL in the data set with Liver [4] was determined as 3.6 mL/min/g; in the data set on Liver [5], 4.3 mL/min/g. Further, in the data set with Rattus norvegicus [10], the ED50 was determined as 2.17 mg/kg.

For `CC(C)Cc1cn(-c2nc(CC(=O)O)cs2)c2cc(Cl)ccc12`, in data set [1] (read-out: Log IC50 (converted)), the IC50 is 158 nM.

Turning to `CC(C)(C)Cc1cn(-c2nc(C(=O)[O-])cs2)c2cc(Cl)ccc12.[Na+]`, the IC50 in data set [1] (read-out: Log IC50 (converted)) was 31.6 nM. For the same compound, the CL in the data set with Liver [4] was found to be 2.7 mL/min/g; with Liver [5] it was 1.9 mL/min/g.

In the case of `CC(C)C(=O)c1cn(-c2nc(C(=O)O)cs2)c2cc(Cl)ccc12`, the IC50 in data set [1] (read-out: Log IC50 (converted)) was 100 nM.

As to `CC(C)c1cn(-c2nc(C(=O)O)cs2)c2cc(Cl)ccc12`, in [1] (read-out: Log IC50 (converted)), the IC50 was 39.8 nM.

As for `CC(C)Cc1cn(-c2ncc(C(=O)O)s2)c2cc(Cl)ccc12`, in [1] (read-out: Log IC50 (converted)), the concentration for half-maximal inhibition (IC50) is 100 nM.

For `CN(C)C(=O)c1cn(-c2nc(C(=O)O)cs2)c2cc(Cl)ccc12`, the IC50 in data set [1] (read-out: Log IC50 (converted)) was 1000 nM.

In the case of `CC(C)Cc1cn(-c2ccc(C(=O)[O-])o2)c2cc(Cl)ccc12.[Na+]`, the results for the Ki (at Thromboxane A2 receptor; in [2]; in data set [3] (read-out: Log Ki (converted))) were 398 nM, 501 nM and 1.26 nM, respectively. For the same compound, in [1] (read-out: Log IC50 (converted)), the IC50 is 25.1 nM. Besides, the CL with Liver [4] was determined as 5.4 mL/min/g; in the data set on Liver [5], 35 mL/min/g.

On to `CC(C)(C)CCc1cn(-c2nc(C(=O)[O-])cs2)c2cc(Cl)ccc12.[Na+]`, for which the inhibitory constant (Ki) at Thromboxane A2 receptor was 79.4 nM; in data set [2] it was 398 nM; in [3] (read-out: Log Ki (converted)), 3.98 nM. For the same compound, the half-inhibitory concentration (IC50) in [1] (read-out: Log IC50 (converted)) is 6.31 nM. In addition, the CL came out at 2.1 mL/min/g with Liver [4] and 1.3 mL/min/g in the data set on Liver [5].

As to `O=C(O)c1csc(-n2cc(CC(F)(F)F)c3ccc(Cl)cc32)n1`, the IC50 in [1] (read-out: Log IC50 (converted)) is 251 nM.

As for `CC(C)Cc1cn(-c2nc(C(=O)O)cs2)c2ccc(Cl)cc12`, the IC50 in data set [1] (read-out: Log IC50 (converted)) was 39.8 nM.
